Rows were chosen to be rich in hits. Some 2.3% of all compounds tested hit in one or more screens of this group.
STAT3 activator = activators of IL-6 induced STAT3 signaling | U3A cells, IL-6 STAT3-luciferase reporter, luminescence; 100% = signal with IL-6 EC80 alone | activation (% of control), % at 5.6 µM | hit rate 0.91% among 190,000 | AID 871;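 active means activation above the screen-wide mean of compound activation plus 3 SD, cut at about 130% in these data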;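 further: 0% = background luminescence of wells with medium and substrate only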
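Assay system – human STAT1-deficient U3A cells with stable STAT3-luciferase reporter · Also added – IL-6 (33 ng/mL) · Schedule – compound 1 h, then IL-6 6 h at 37 °C · Technique – reporter luminescence signal · Evaluation – % activation versus median of IL-6-stimulated wells · Benchmarks – IL-6-only wells as 100% reference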
STAT3 inh = reduces IL-6 driven STAT3 reporter signal; U3A cells, IL-6 STAT3-luciferase reporter, luminescence; host cell line lacks STAT1; inhibition, % at 5.5 µM; hit rate 0.89% among 190,000; AID 862;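 active means inhibition above the mean inhibition across all screened compounds plus 3 SD, cut at about 44% in these data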;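 further: 0% = DMSO only wells and 100% = 100 µM nifuroxazide control wells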
STAT1 inh = inhibitors of IFN-gamma induced STAT1 signaling | NIH 3T3 STAT1-luciferase reporter, luminescence | inhibition, % at 5.5 µM | hit rate 0.35% among 200,000 | AID 920;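 active means inhibition above a set limit, the mean inhibition across all tested compounds plus 3 SD, cut at about 34% in these data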;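 further: 0% = IFN-gamma with DMSO and 100% = IFN-gamma with 300 µM nifuroxazide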
PPC-1+TRAIL kill = PPC-1 cancer cell killing with TRAIL present. PPC-1 cells + TRAIL, ATPLite viability luminescence. cell killing (% activity), % at 4 µM or 5 µM. hit rate 0.41% among 220,000. AID 1443;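 active means cell killing above 50% in the first pass at 4 µM, then a duplicate retest at 5 µM averaging 50% or more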;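 further: plate controls were cells with TRAIL plus DMSO for no effect and medium-only wells lacking cells for full effect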
HSP90 inh = inhibitors of HSP90 luciferase refolding in rabbit reticulocyte lysate; luciferase refolding luminescence, 3 h; inhibition, % at 5.6 µM; hit rate 0.91% among 290,000;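 active means inhibition above the screen-wide mean plus 3 SD, computed separately per campaign, cut at about 16% in these data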;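 further: 0% = DMSO wells and 100% = 60 µM geldanamycin wells; inhibitors lower the luminescence because luciferase stays unfolded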
C8 TRAIL sens = sensitizes caspase-8 expressing cells to TRAIL. NB7+C8 cells + TRAIL, ATPlite viability luminescence. inhibition (viability loss, TRAIL sensitization), % at 10 µM. hit rate 1% among 360,000;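 active means compounds causing at least 50% loss of cell viability in the single-dose screen, relative to plate controls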
HSP90 inh confirm = HSP90 inhibition, confirmation assay; shares compounds with HSP90 inh; rabbit reticulocyte lysate, luciferase refolding luminescence, 3 h; inhibition, % at 5.9 µM; hit rate 64% among 2,300; AID 1846; in the data active means inhibition above about 18%;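 further: 0% = vehicle wells and 100% = reference inhibitor wells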
luciferase ctr = firefly luciferase inhibition, HSP90 counter-screen; purified native firefly luciferase, luminescence; AID 1847; inhibition, % at 5.9 µM; shares compounds with HSP90 inh; hit rate 48% among 2,300;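 active means inhibition above the mean inhibition of all tested sample wells plus 3 SD, cut at about 10% in these data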;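 further: 0% = DMSO with luciferase and 100% = wells lacking luciferase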
Target sequence (P08659 whole entry, looked up): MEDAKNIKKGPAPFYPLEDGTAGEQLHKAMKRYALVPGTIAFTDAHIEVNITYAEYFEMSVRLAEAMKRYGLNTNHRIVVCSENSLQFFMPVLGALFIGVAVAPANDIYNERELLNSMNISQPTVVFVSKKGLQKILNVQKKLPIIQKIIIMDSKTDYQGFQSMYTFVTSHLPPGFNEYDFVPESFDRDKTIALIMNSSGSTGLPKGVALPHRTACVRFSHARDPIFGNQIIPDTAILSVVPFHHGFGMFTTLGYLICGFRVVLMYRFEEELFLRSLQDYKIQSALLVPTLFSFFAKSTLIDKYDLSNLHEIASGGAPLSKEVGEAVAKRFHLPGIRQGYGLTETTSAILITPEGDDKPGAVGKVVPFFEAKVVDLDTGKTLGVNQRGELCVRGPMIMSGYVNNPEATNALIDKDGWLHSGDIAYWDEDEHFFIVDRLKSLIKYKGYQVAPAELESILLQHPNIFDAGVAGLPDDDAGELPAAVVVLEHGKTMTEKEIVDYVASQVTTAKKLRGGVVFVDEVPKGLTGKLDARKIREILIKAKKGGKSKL
The depositor's hits bear a star; · = no result shown.

SMILES	STAT3 activator	STAT3 inh	STAT1 inh	PPC-1+TRAIL kill	HSP90 inh	C8 TRAIL sens	HSP90 inh confirm	luciferase ctr
O=C(c1cccc(-c2ccccc2F)c1)N1CC[C@@H](N2CCC(O)CC2)[C@H](O)C1	·	·	·	·	84*	8	4	-4
CCCc1ccc(-c2cc(C(=O)N3CCN(c4ccccn4)CC3)c3ccccc3n2)cc1	·	·	·	·	38*	91*	43*	12*
O=C(O)c1cccc(OCc2ccccc2Cl)c1	100	0	-11	4	28*	-4	53*	27*
CCCCN(C(=O)COC(=O)C1(c2ccccc2)CC1)c1c(N)n(CCC)c(=O)[nH]c1=O	·	·	·	·	·	-4	·	·
CCOc1ncccc1C(=O)OCc1ccc(Cl)cc1	96	9	1	4	-3	-4	·	·
COc1cc2c(cc1OC)C(C1C(=O)CCCC1=O)N(C(=O)CCl)CC2 (centres undefined)	97	1	-5	14	-2	-4	·	·
C=CCn1c(SCC(=O)C(C)(C)C)nnc1-c1ccccn1	99	5	-4	17	-2	2	·	·
CC(C)c1ccc(C(=O)Nc2ccc(CN3CCOCC3)cc2)cc1	·	·	·	·	24*	29	19*	-10
Cc1ccccc1NC(=O)CSc1nnc(CNC(=O)c2ccc3c(c2)OCO3)n1C	·	·	·	·	0	7	·	·
COC(=O)c1cc(S(=O)(=O)N2CCOCC2)c(Cl)cc1N1CCOCC1	103	-3	-5	-1	3	-8	·	·
Cc1cc2nc(/C=C/c3cccnc3)[nH]c2cc1C	·	·	·	·	0	36	·	·
Cc1c(C(=O)OCC(=O)N(CC(C)C)c2c(N)n(Cc3ccccc3)c(=O)[nH]c2=O)oc2ccccc12	·	·	·	·	·	-34	·	·
CCOc1ccc(-c2nnc3n2N=C(c2ccc(OC)cc2)CS3)cc1	109	-5	1	26	-1	5	·	·
COc1ccc(OC(C)C(=O)Nc2cccc(OC)c2)cc1 (centres undefined)	88	13	1	21	17*	-4	-8	-8
Cc1ccc(Nc2nc(-c3sc(N)nc3C)cs2)cc1	·	·	·	·	39*	-12	-2	-18
Cc1cccc(NC(=O)c2sc3nc(-c4ccccc4)cn3c2C)n1	79	28	-9	12	27*	13	15	-21
CCc1sc(C(=O)Nc2nc(C)cs2)cc1C	·	·	·	·	21*	30	34*	20*
CCCCn1nnnc1C(c1ccccc1)N1CCN(Cc2c(F)cccc2Cl)CC1 (centres undefined)	·	·	·	·	·	-3	·	·
CN(C)c1ccc(N=Nc2ccccc2Br)cc1	·	·	·	·	52*	55*	65*	54*
CCc1nnc(N/N=C/c2cccs2)n1N	110	-10	-9	17	66*	5	-1	-5
CCCCN1C(=N)N([C@@H](C)CN2CCC[C@H]2CN2C(N)=NC[C@@H]2Cc2ccccc2)C[C@H]1[C@H](C)CC	·	·	·	·	·	-14	·	·
Cc1ccc2[nH]c(=O)c(COC(=O)C3CCCCC3)cc2c1	·	·	·	9	44*	8	-1	-16
Cc1ccc(-c2nc3ccc(Cl)cc3n2OC(C)C(=O)O)cc1 (centres undefined)	102	4	-46	21	62*	3	-5	-23
CCOc1ccc(C(C)NC(=S)NCc2ccc(Cl)cc2)cc1 (centres undefined)	103	6	-6	-11	-2	-12	·	·
C=C(C)CSc1ncc(-c2cccc(C(F)(F)F)c2)cn1	90	17	-4	-10	-2	2	·	·
SMILES	STAT3 activator	STAT3 inh	STAT1 inh	PPC-1+TRAIL kill	HSP90 inh	C8 TRAIL sens	HSP90 inh confirm	luciferase ctr
CCOC(=O)Cc1csc(SCC(=O)Nc2oc(C)c3c(C)n[nH]c(=O)c23)n1	·	·	·	·	·	-10	·	·
COc1ccc(C(=O)c2coc3ccc(O)c(CN4CCCCC4)c23)cc1	110	-6	-3	35	47*	-11	-1	-10
Cc1cccc(Nc2nc(-c3ccc4c(c3)OCCO4)cs2)c1	103	-3	-63	40	47*	37	-2	-27
CC1CCCN(S(=O)(=O)c2ccc3c(c2)C(C)(C)C(=O)N3C)C1 (centres undefined)	·	·	·	·	-3	1	·	·
CC1(C)Cc2c(sc(N)c2C#N)C(C)(C)N1	101	3	-7	24	1	-3	·	·
COc1ccc(C(=O)n2c(N)nc3ccccc32)cc1OC	·	·	·	·	1	7	·	·
COC(=O)c1c(NC(=O)c2ccccc2)sc2c1CC(C)(C)NC2(C)C	·	·	-9	16	5	13	·	·
C/C(=N\Nc1ccc(Cl)c(C(=O)O)c1)c1ccc[nH]1	·	·	·	-5	35*	6	22*	-5
CC(=O)c1cc(-c2ccccc2)n(CCC(=O)NC2CCCC2)c1C	100	8	11	-6	3	-4	·	·
C/C(=N\NC(=O)c1cc2ccccc2cc1O)c1cccs1	·	·	·	·	22*	53*	34*	38*
Fc1ccc(-c2nc(-c3cccs3)no2)cc1	·	·	·	-3	0	1	·	·
CC1(C)CCc2cc(-c3ccnc(=S)[nH]3)ccc2O1	·	·	·	13	18*	32	9	-17
Cc1ccc(-c2nc(-c3ccncc3)no2)cc1	·	·	·	·	9	27	·	·
Clc1ccc(-c2cn3cc(Cl)ccc3n2)cc1	·	·	·	·	32*	41	55*	54*
COc1ccccc1OCCNC(=O)CNC(=O)c1ccc(Cl)c(Cl)c1	·	·	·	·	·	-4	·	·
COc1ccc(C(=O)NCCn2ccc3ccccc32)cc1	96	6	-17	13	60*	13	22*	-12
COC(=O)c1ccc2nc(NC(=O)C3CC3)sc2c1	·	·	·	·	39*	-5	57*	-20
CC(C)C(=O)Nc1ccc(-c2nc3ncccc3o2)cc1	·	·	·	·	18*	37	25*	13*
CN(C)c1ccc(C2Nc3cccc4cccc(c34)N2)cc1	·	·	·	·	42*	2	37*	-3
O=C(CCSc1ccc(Cl)cc1)N1CCOCC1	102	1	-28	7	-3	-6	·	·
c1ccc2c(C3=NNC(=NC4CC4)SC3)c[nH]c2c1	109	-11	-26	19	19*	34	61*	38*
COCCOC(=O)c1[nH]c2c(c1C)C(=O)CC(c1cc(OC)c(OC)c(OC)c1)C2 (centres undefined)	·	·	·	·	1	3	·	·
Cc1ccc2nc(-c3ccncc3)[nH]c2c1	·	·	·	·	2	17	·	·
CCn1cc(Br)c(C(=O)Nc2cccc(Cl)c2)n1	110	-8	-6	-2	-1	0	·	·
O=C(Nc1cccc(C(=O)NC2CC2)c1)c1ccc(Cl)c(S(=O)(=O)N2CCOCC2)c1	·	·	·	·	·	-1	·	·

High-throughput results: PubChem BioAssay, several laboratories
